How the values were obtained:
Type in all cases: cell-based
Tubulin (Homo sapiens) [1] = target: T1, Tubulin (Homo sapiens) (UniProt P68371+Q9H4B7+P0DPH7+P68366+Q13509+Q71U36+P04350+Q3ZCM7+P07437+P68363+Q9BQE3+Q6PEY2+Q13885+Q9BVA1+Q9BUF5); test: Stabilization of microtubules in human QBI293 cells assessed as fold change in acetylated tubulin levels at 1 uM after 4 hrs by ELISA relative to DMSO
Outline: (§1)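 QBI293 cells were grown in DMEM with 10% FBS, 2 mM L-glutamine and penicillin/streptomycin, then plated at 6 × 10^5 cells/well and left overnight. Medium was replaced with fresh medium holding vehicle (DMSO) or compound, and cells were incubated 4 h. Whole-cell extract supernatants were protein-normalized by BCA assay. AcTub and α-tubulin were quantified by ELISA against standard curves. Values are fold-change over DMSO, analysed by one-way ANOVA.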

Tubulin (Homo sapiens) [2] = target: T1, Tubulin (Homo sapiens); test: Stabilization of microtubules in human QBI293 cells assessed as fold change in acetylated tubulin levels at 10 uM after 4 hrs by ELISA relative to DMSO; outline: as §1
Tubulin (Homo sapiens) [3] = target: T1, Tubulin (Homo sapiens); test: Stabilization of microtubules in human QBI293 cells assessed as fold change in alpha tubulin levels at 1 uM after 4 hrs by ELISA relative to DMSO; outline: as §1
Tubulin (Homo sapiens) [4] = target: T1, Tubulin (Homo sapiens); test: Stabilization of microtubules in human QBI293 cells assessed as fold change in alpha tubulin levels at 10 uM after 4 hrs by ELISA relative to DMSO; outline: as §1
Tubulin (Homo sapiens) [5] = target: T1, Tubulin (Homo sapiens); test: Stabilization of microtubules in human QBI293 cells assessed as fold change in acetylated tubulin levels at 1 uM after 4 hrs by ELISA relative to cevipabulin
Tubulin (Homo sapiens) [6] = target: T1, Tubulin (Homo sapiens); test: Stabilization of microtubules in human QBI293 cells assessed as fold change in acetylated tubulin levels at 10 uM after 4 hrs by ELISA relative to cevipabulin
Tubulin (Homo sapiens) [7] = target: T1, Tubulin (Homo sapiens); test: Stabilization of microtubules in human QBI293 cells assessed as increase in acetylated tubulin levels after 4 hrs by ELISA
Outline: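 QBI293 cells are grown in DMEM with 10% FBS, 2 mM L-glutamine and penicillin/streptomycin, plated at 6 × 10^5 cells/well and incubated overnight. […] Acetyl- and total α-tubulin in whole-cell extract supernatants are measured by ELISA against standard curves, with protein by BCA. Values are fold-change over DMSO; AcTub is also given relative to 100 nM cevipabulin positive control. Significance is by one-way ANOVA.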

SMILES | fold change (FC) (Tubulin (Homo sapiens) [1]) | fold change (FC) (Tubulin (Homo sapiens) [2]) | fold change (FC) (Tubulin (Homo sapiens) [3]) | fold change (FC) (Tubulin (Homo sapiens) [4]) | fold change (FC) (Tubulin (Homo sapiens) [5]) | fold change (FC) (Tubulin (Homo sapiens) [6]) | Activity (Tubulin (Homo sapiens) [7])
C[C@H](Nc1c(-c2ccccc2)c(Cl)nc2ncnn12)C(F)(F)F | 1.11 | 2.07 | 1.09 | 1.03 | 0.12 | 0.3 | Dose-dependent effect
Fc1cc(F)c(-c2c(Cl)nc3ncnn3c2NC2CCC2)c(F)c1 | 0.97 | 1.75 | 0.94 | 0.95 | 0.13 | 0.23 | Dose-dependent effect
C[C@H](Nc1c(-c2c(F)cc(S(C)(=O)=O)cc2F)c(Cl)nc2ncnn12)C(F)(F)F | 1.21 | 1.23 | 1.03 | 1.02 | 0.19 | 0.19 | –
CC(C)[C@@H](C)Nc1c(-c2ccc(C#N)cc2F)c(Cl)nc2ncnn12 (stereo in doubt; 68) | 2.15 | 2.29 | 0.95 | 0.92 | 0.47 | 0.5 | –
C[C@H](Nc1c(-c2c(F)cc(F)cc2F)c(Cl)nc2ncnn12)C(C)(C)C | – | – | – | – | – | – | Dose-dependent effect
C[C@H](Nc1c(-c2c(F)cc([S+](C)[O-])cc2F)c(Cl)nc2ncnn12)C(F)(F)F (some centres not stated) | 0.84 | 0.87 | 0.96 | 0.93 | 0.21 | 0.21 | –
C[C@H](Nc1c(-c2c(F)cc(N)cc2F)c(Cl)nc2ncnn12)C(F)(F)F | 0.94 | 0.69 | 0.97 | 0.96 | 0.17 | 0.13 | –
C[C@H](Nc1c(-c2ccc(C#N)cc2F)c(Cl)nc2ncnn12)C(F)(F)F | 2.01 | 3.64 | 1 | 1 | 0.37 | 0.67 | –
N#Cc1cc(F)c(-c2c(Cl)nc3ncnn3c2N2CCCCCCC2)c(F)c1 | 3.24 | 4.4 | 1.01 | 0.99 | 0.58 | 0.79 | –
CC(C)[C@@H](Nc1c(-c2c(F)cc(F)cc2F)c(Cl)nc2ncnn12)C(F)(F)F | – | – | – | – | – | – | Dose-dependent effect
CC(C)(C)CNc1c(-c2c(F)cc(F)cc2F)c(Cl)nc2ncnn12 | – | – | – | – | – | – | Dose-dependent effect
C[C@H](Nc1c(-c2c(F)cc([S@@+]([O-])CCCN(C)C)cc2F)c(Cl)nc2ncnn12)C(F)(F)F | 1.49 | 1.39 | 1.22 | 0.98 | 0.34 | 0.32 | –
Oc1c(-c2c(F)cc(F)cc2F)c(Cl)nc2ncnn12 | 1.04 | 1.03 | 1.06 | 1.02 | 0.17 | 0.17 | –
Nc1c(-c2c(F)cc(F)cc2F)c(Cl)nc2ncnn12 | 1.18 | 1.12 | 1.08 | 1.05 | 0.09 | 0.08 | –
C[C@H](Nc1c(-c2c(F)cc(S(=O)(=O)CCCN(C)C)cc2F)c(Cl)nc2ncnn12)C(F)(F)F | 1.13 | 1.08 | 0.7 | 1.07 | 0.24 | 0.23 | –

Source: ChEMBL document CHEMBL4732138, “Evaluation of the Structure-Activity Relationship of Microtubule-Targeting 1,2,4-Triazolo[1,5-a]pyrimidines Identifies New Candidates for Neurodegenerative Tauopathies” (J Med Chem, 2021)
